Screens from PubChem.
FAS TE block: FAS thioesterase domain inhibitors, primary screen, biochemical, fluorescence intensity, uHTS | Fatty acid synthase (Homo sapiens), P49327 | recombinant FAS-TE, OMFH fluorogenic substrate, fluorescence endpoint | inhibition, % at 15 µM | 360,000 compounds, 0.67% hits | AID 602261, 2012;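 active = compounds whose normalised, plate-corrected inhibition of enzyme fluorescence in the single-dose primary screen is 50% or more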
Arr AP2 block: inhibitors of beta-arrestin/AP2 binding, primary screen, biochemical, GPCR trafficking, flow cytometry; FITC-arrestin peptide / GST-AP2 beads; AP2 beta2 appendage carries R879A mutation; inhibition, % at 10 µM; 340,000 compounds, 0.31% hits; AID 504490, 2011;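 active = inhibition above a set limit, near 3 SD of compounds lacking own fluorescence, cut at about 54% in these data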
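Test system: GST-tagged AP2 beta2-adaptin appendage (R879A) on 4 µm glutathione beads; also added: fluorescein-tagged arrestin peptide at 50 nM final; timing: 12 min plus 1 h, RT; signal: flow cytometry, FL1 (488/535 nm); read-out: percent drop in bead-associated FITC signal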
NRP1-CendR mod: modulators of CendR peptide binding to NRP-1, primary screen, biochemical, fluorescence polarization, uHTS; inhibition, % at 25 µM; FAM-RPARPAR peptide binding to NRP-1; 360,000 compounds, 0.85% hits; Neuropilin-1 (Homo sapiens), O14786;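 active = inhibition or corrected inhibition above about 18%, plus a signal ratio from 0.5 to 1.5, limit read from the data, passing the limit was not always enough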
CaV13 FRET inh: Primary screen for inhibitors of IQ motif and Ca2+-dependent inactivation inhibitor domain binding in CACNA1D, Förster resonance energy transfer in living cells, … | HEK cells, CFP/YFP FRET ICDI-IQ, plate reader, 10 min; percent FRET-ratio fall versus neutral wells | inhibition, % at 12.3 µM | 340,000 compounds, 0.098% hits | AID 743397;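 active = mean replicate inhibition of at least 30% and at least 1% of replicates passing that level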
ADAM10 inh: human ADAM10 inhibitors, primary screen, biochemical, QFRET, HTS | recombinant ADAM10, EDANS/DABCYL FRET peptide cleavage, 3 h | inhibition, % at 7 µM | 370,000 compounds, 0.62% hits | AID 720582, 2013;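 active = inhibition above a per-campaign cutoff equal to the mean of compounds falling between control-based bounds plus 3 SD, cut at about 20% in these data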
ADAM17 inh: ADAM17 inhibitors, primary screen, biochemical, QFRET. Disintegrin and metalloproteinase domain-containing protein 17 (Homo sapiens), P78536. recombinant ADAM17, EDANS/DABCYL FRET peptide cleavage. inhibition, % at 6.95 µM. 370,000 compounds, 0.83% hits;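 active = inhibition above the mean of compounds lying between control limits plus 3 SD, set per campaign, cut at about 8.5% in these data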
Arr-AP2 CP1: inhibitors of arrestin peptide binding to AP2, confirmation, biochemical, cherry pick 1, flow cytometry beads; inhibition, % at 10 µM; GST-AP2 beads, FITC arrestin peptide binding; GST-fused beta2-adaptin appendage, R879A mutant; shares compounds with Arr AP2 block; 1,300 compounds, 2% hits;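 active = inhibition above a set limit, roughly 3 SD of non-fluorescent compound noise, cut at about 38% in these data; inactive = inhibition at or below that limit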;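 also: loss of bead fluorescence from 50 nM FITC arrestin peptide bound to appendage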
GST-FITC bead: GST-fluorescein capture on glutathione beads, confirmation, artefact control for arrestin-AP2 inhibitor project, biochemical, cherry pick 1, flow cytometry | shares compounds with Arr AP2 block | GST-fluorescein binding to GSH beads, fluorescence, counter-screen | inhibition, % at 10 µM | 1,300 compounds, 2% hits | AID 588338, 2011;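 active = inhibition above 50%, about 3 SD of the inhibition seen with non-fluorescent compounds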;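 also: fluorescein maleimide labelled GST captured on 4 micron glutathione beads; higher means more loss of bead fluorescence from quenching or blocked binding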
Of the large screens only hits and unclear results are named; the others gave an inactive call (follow-up assays come after a bar, where shown). Hits are enriched below; roughly 2.9% of the tested compounds scored in any of these assays.

Cn1c(N)c(C(=O)COC(=O)CCC(=O)c2cccs2)c(=O)n(C)c1=O	none (no result: CaV13 FRET inh)
COc1cc(C2c3cc4c(cc3C3OC(=O)C2C3CO)OCO4)cc(OC)c1OC (stereo not given)	none (no result: Arr AP2 block)
Cc1noc(C)c1C(=O)OCC(=O)c1c(N)n(CC(C)C)c(=O)n(C)c1=O	none | Arr-AP2 CP1 inactive | GST-FITC bead inactive
CC(C)NC(=O)NC(=O)CSc1nnc(COc2ccccc2Cl)o1	none
Cc1ccc(C(=O)N2CCC(C(=O)c3ccc(F)cc3)CC2)cc1	Arr AP2 block 58.1 | Arr-AP2 CP1 inactive | GST-FITC bead inactive
Cn1c(N)c(C(=O)COC(=O)c2ccc(C(F)(F)F)cc2)c(=O)n(C)c1=O	none | Arr-AP2 CP1 inactive | GST-FITC bead inactive
COc1ccc(NC(=S)NC(NC(=O)c2ccccc2Cl)C(Cl)(Cl)Cl)c([N+](=O)[O-])c1 (stereo not given)	none
CNc1cccc2c1C(=O)c1ccccc1C2=O	Arr AP2 block 66.5 | Arr-AP2 CP1 inactive | GST-FITC bead inactive
CCn1cc(C(=O)N[C@@H](C)C(=O)OC)c(=O)c2cc3c(cc21)OCO3	Arr AP2 block 55.0 | Arr-AP2 CP1 inactive | GST-FITC bead inactive
COc1ccc(OC)c(CN2CCN(C(=O)CCC(=O)c3cccs3)CC2)c1	Arr AP2 block 55 | Arr-AP2 CP1 inactive | GST-FITC bead inactive
COC(=O)c1cc(OC)c(OC)cc1NC(=S)N1CCCC1	Arr AP2 block 55.6 | Arr-AP2 CP1 inactive | GST-FITC bead inactive
COc1ccc(NC(=O)Cn2nnc(-c3ccccc3)c2COc2ccc(C(C)=O)cc2)cn1	none (no result: Arr AP2 block)
O=C(Cn1nnc(-c2ccccc2)n1)N/N=C/c1cc([N+](=O)[O-])ccc1O	none
CC(C)[C@@H]1NC(=O)[C@@H]2CSCCS(=O)(=O)N2C1=O	none (no result: FAS TE block, Arr AP2 block, NRP1-CendR mod)
CCC(=O)N(c1ccccc1)C1CCN(C(=O)C(Cc2ccccc2)NC(C)=O)CC1 (stereo not given)	none (no result: FAS TE block, Arr AP2 block, NRP1-CendR mod, CaV13 FRET inh)
O=C(NCCc1ccc(C(F)(F)F)cc1)C1CCC(=O)N(CCCc2ccccc2)C1 (stereo not given)	none | Arr-AP2 CP1 inactive | GST-FITC bead inactive
C[C@H](CO)N1C[C@H](C)[C@@H](CN(C)C(=O)Nc2ccc(N3CCN(C)CC3)cc2)OCc2cn(nn2)CCCC1=O	none (no result: FAS TE block, Arr AP2 block, NRP1-CendR mod)
COC(=O)Cc1ccc(NC(=S)NCC(C)C)cc1	none
Fc1cccc(F)c1/C=N/Nc1ccccn1	Arr AP2 block 55 | Arr-AP2 CP1 inactive | GST-FITC bead inactive
COc1cc2c(cc1NC(=O)CSc1cccc[n+]1[O-])oc1ccccc12	Arr AP2 block 56.2 | Arr-AP2 CP1 inactive | GST-FITC bead inactive
CC(O)c1nc2ccccc2n1Cc1ccccc1 (stereo not given)	Arr AP2 block 54.3 | Arr-AP2 CP1 inactive | GST-FITC bead inactive
C=CC[C@@H](CC(=O)NCCO)C(=O)N[C@H](COC(=O)[C@H](CC=C)CC(=O)OC(C)(C)C)Cc1c[nH]c2ccccc12	none
CCN1C(=O)[C@H]2[C@@H](c3ccc(-c4ccccc4)cc3)N[C@@](Cc3ccccc3)(C(=O)OC)[C@H]2C1=O	none
COc1ccc(C(=O)OCC(=O)c2c(N)n(C)c(=O)n(C)c2=O)c(OC)c1OC	none | Arr-AP2 CP1 inactive | GST-FITC bead inactive
Cc1ccc(C2Nc3cccc4cccc(c34)N2)s1	Arr AP2 block 87.3 | Arr-AP2 CP1 inactive | GST-FITC bead inactive
